This sample holds only a part of the variants without activity.
B1: tRNA (parent)
chain: GUUCCGUUGGCGUAAUGGUAACGCGUCUCCCUCCUAAGGAGAAGACUGCGGGUUCGAGUCCCGUACGGAACG

Variants of: B1
Assay: yeast fitness relative to wild type (ratio to wild type); higher = fitter; tRNA-Arg(CCU), competitive growth, 37 C, YPD
Procedure, shortened: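 For this measurement, the tRNA-Arg(CCU) gene was varied by chemical synthesis at a 3% per-site mutation rate across 69 sites, and each variant was placed at the native genomic locus in Saccharomyces cerevisiae. The pooled strains went through a 24-hour competition in YPD at 37°C in six parallel replicates, with amplicons from start and end populations read by 100-nucleotide paired-end sequencing. Darwinian fitness relative to wild type followed from the change in each genotype's frequency. Genotypes needed ≥ 100 starting reads, and estimates < 0.5 were set to 0.5.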
Variant GUUCCGUUGGCGUAAUGGUAACGCGUCUCGCUCCUAAGGAGAAGACUGCGGGUUCAAGUCCCGUACGGAACG [C30G G56A] has a yeast fitness of 0.75.
In the case of GUUCCGUUGGCGUAAUGGUAACGCGUCUCGCUCCUAACGAGAAGACUGCGGGUUCAAGUCCCGUACGGAACG [C30G G38C G56A], the yeast fitness is reported as 0.959.
Variant GUUCCGUUGGCGUAAUGGUAACGCGUCUCUCUCCUCAGGAGAAGACUGCGGGUUCGAGUCCCGUACGGUACG [C30U A36C A69U] has a yeast fitness of no more than 0.5.
Work on GUUCCGUUGGCGUAAUGGUAACGCGUCUCGCUCCCAAGGAGAAGACUGCGGGUUCGAGUCCCGUAUGGAACG [C30G U35C C66U] yielded a yeast fitness of no more than 0.5.
Variant GUUCCGUUGGCGUAAUGGUAACGCGUCUCGCUCCUAAGGAGAAGACCGCGGGUUCGAGUCCCGUAUGGAACG [C30G U47C C66U] has a yeast fitness of 0.634.
With GUUCCGUUGGCGUAAUGGUAACGCGUCUCGCUCCUAAGGAGAAGACUGAGGGUUCAAGUGCCGUACGCAACG [C30G C49A G56A C60G G68C] the yeast fitness was 0.541.
GUUCCGUUGGCGUAAUGGUAACGCGUCUCGCUCCUAAGGAGAAGACUGCGGGUUCAUGUCCCGUACGGAACG [C30G G56A A57U] showed a yeast fitness of no more than 0.5.
With GUUCCGUUGGCGUAAUGGUAACGCGUCUCUCUCCUCAGGAGAAGACUGCGGGUUCGAGUCCCGUACGGAACG [C30U A36C] the yeast fitness was 0.566.
In the case of GUUCCGUUGGCGUAAUGGUAACGCGUCUCUCUCCUGAGGAGAAGACUGCGGGUUCGAGUCCCGUACGGAACG [C30U A36G], the yeast fitness is reported as 0.927.
In the case of GUUCCGUUGGCGUAAUGGUAACGCGUCUCGCUCCUAAGGACAAGACUGCGGGUUCGAGUCCCGUACGGAUCG [C30G G41C A70U], the yeast fitness is reported as no more than 0.5.
GUUCCGUUGGCGUAAUGGUAACGCGUCUCGCUCCUAAGGAGAAGACUGCGGGUUCGAGUCCCGUAUGGAACG [C30G C66U] gave a yeast fitness of 0.606.
With GUUCCGUUGGCGUAAUGGUAACGCGUCUCGCUCCUAAGGAGAAGACUGCGGGUUCGAGUCCCGUAGGGAACG [C30G C66G] the yeast fitness was 0.574.
GUUCCGUUGGCGUAAUGGUAACGCGUCUCGCUCCUAAGGAGAAGACUGCGGGUUCGAGUCCCGUAAGGAACG [C30G C66A] gave a yeast fitness of no more than 0.5.
In the case of GUUCCGUUGGCGUAAUGGUAACGCGUCUCGCUCCUAAGGAGAAGACUGAGGGUUCGAGUCCCGUACGAAACG [C30G C49A G68A], the yeast fitness is reported as no more than 0.5.
With GUUCCGUUGGCGUAAUGGUAACGCGUCUCGCUCCUAAGGAGAAGACUGCGGGUUCGAGUCCCCUACGGAACG [C30G G63C] the yeast fitness was no more than 0.5.
For GUUCCGUUGGCGUAAUGGUAACGCGUCUCGCUCCUAAGGAGAAGACUGCGGGUUCGAGUCCCAUACGGAACG [C30G G63A], the yeast fitness was 0.641.
For GUUCCGUUGGCGUAAUGGUAACGCGUCUCGCUCCUAAGGAGAAGACUGCGGGUUCGAGUCUCGUACGGAACG [C30G C61U], the yeast fitness was 0.57.
GUUCCGUUGGCGUAAUGGUAACGCGUCUCGCUCCUAAGGAGAAGACUGCGGGUUCGAGUCGCGUACGGAACG [C30G C61G] gave a yeast fitness of 0.697.
In the case of GUUCCGUUGGCGUAAUGGUAACGCGUCUCGCUCCUAAGGAGAAGACUGCGGGUUCGAGUCACGUACGGAACG [C30G C61A], the yeast fitness is reported as no more than 0.5.
GUUCCGUUGGCGUAAUGGUAACGCGUCUCGCUCCUAAGGAGAAGACCGCGGGUUCGAGUCCCAUACAGAACG [C30G U47C G63A G67A] showed a yeast fitness of no more than 0.5.
GUUCCGUUGGCGUAAUGGUAACGCGUCUCGCUCCUAAGGAGAAGACUGCAGGUUCGAGUCCCGUACGGAACG [C30G G50A] gave a yeast fitness of 0.72.
With GUUCCGUUGGCGUAAUGGUAACGCGUCUCGCUCCUAAGGAGAAGACUGCCGGUUCGAGUCCCGUACGGAACG [C30G G50C] the yeast fitness was 0.781.
In the case of GUUCCGUUGGCGUAAUGGUAACGCGUCUCGCUCCUAAGGAGAAGACUGCGGGUUCGACUCCCGUAGGGAACG [C30G G58C C66G], the yeast fitness is reported as 0.829.
Work on GUUCCGUUGGCGUAAUGGUAACGCGUCUCGCUCCCAAGGAGGAGACUGUGGGUUCAAAUCCCGUACGGACCG [C30G U35C A42G C49U G56A G58A A70C] yielded a yeast fitness of 0.591.
With GUUCCGUUGGCGUAAUGGUAACGCGUCUCGCUCCCAAGGAGAAGACUGCGGGUUCGAGUCCCGUACGGAACG [C30G U35C] the yeast fitness was no more than 0.5.
GUUCCGUUGGCGUAAUGGUAACGCGUCUCGCUCCUAAGGAGAAGACUCCGGAUUCGAGUCCCGUACUGAACG [C30G G48C G52A G67U] showed a yeast fitness of no more than 0.5.
Variant GUUCCGUUGGCGUAAUGGUAACGCGUCUCGCUCCUAACGAGAAGACUGCGGGUUCAAGUCCCGUGCGGAACG [C30G G38C G56A A65G] has a yeast fitness of 0.624.
In the case of GUUCCGUUGGCGUAAUGGUAACGCGUCUCGCUCCUAAGGAGAAGACUGCGGGUUCGAGUCCCGUACCGAACG [C30G G67C], the yeast fitness is reported as 0.637.
Work on GUUCCGUUGGCGUAAUGGUAACGCGUCUCGCUCCUAAGGAGAAGACAGGGGGUUCGAGUCUCCUACGGAACG [C30G U47A C49G C61U G63C] yielded a yeast fitness of 0.541.
GUUCCGUUGGCGUAAUGGUAACGCGUCUCGCACCUAAGGAGAAGACUACGGGUUCGAGUCCCGUACCGAACG [C30G U32A G48A G67C] showed a yeast fitness of 0.568.
For GUUCCGUUGGCGUAAUGGUAACGCGUCUCGCACCUAAGGAGUAGACUGCGGGUUCGAGUCCCGUACGGAACG [C30G U32A A42U], the yeast fitness was no more than 0.5.
Variant GUUCCGUUGGCGUAAUGGUAACGCGUCUCGCUCCUAAGGAGAAGACUGCGGCUUCGAGUCCCGUACGGAACG [C30G G52C] has a yeast fitness of 0.512.
In the case of GUUCCGUUGGCGUAAUGGUAACGCGUCUCGCUCCUAAGGAGAAGACUGCGGAUUCGAGUCCCGUACGGAACG [C30G G52A], the yeast fitness is reported as 0.605.
GUUCCGUUGGCGUAAUGGUAACGCGUCUCGCUCCUAAGGAGAAGACUGCGGGUUCGAGUCCCGCACGGAACG [C30G U64C] showed a yeast fitness of 0.626.
GUUCCGUUGGCGUAAUGGUAACGCGUCUCGCUCCUAAGGAGAAGACUGCGGGUCCGAGUCCCGUACGGAACG [C30G U54C] showed a yeast fitness of 0.568.
In the case of GUUCCGUUGGCGUAAUGGUAACGCGUCUCGCUCCUAAGGAGAAGACUGCGGGUGCGAGUCCCGUACGGAACG [C30G U54G], the yeast fitness is reported as no more than 0.5.
In the case of GUUCCGUUGGCGUAAUGGUAACGCGUCUCGCUCCUAAGGAGAAGACUGCGGGUUAGAGUCCCGUUCGGAACG [C30G C55A A65U], the yeast fitness is reported as 0.552.

— the RNAGym collection of RNA variant scans (doi:10.1126/science.aae0568)
